Source: ChEMBL document CHEMBL2157986, “The multiobjective based design, synthesis and evaluation of the arylsulfonamide/amide derivatives of aryloxyethyl- and arylthioethyl- piperidines and pyrrolidines as a novel class of potent 5-HT₇ receptor antagonists” (Eur J Med Chem, 2012)

How the values were obtained:
[1] = target: 5-hydroxytryptamine receptor 7 (Homo sapiens, UniProt P34969); assay: Displacement of [3H]-5-CT from human 5-HT7b receptor expressed in HEK293 cells after 1 hr; type: cell-based
Chain of 5-hydroxytryptamine receptor 7 (P34969 whole entry): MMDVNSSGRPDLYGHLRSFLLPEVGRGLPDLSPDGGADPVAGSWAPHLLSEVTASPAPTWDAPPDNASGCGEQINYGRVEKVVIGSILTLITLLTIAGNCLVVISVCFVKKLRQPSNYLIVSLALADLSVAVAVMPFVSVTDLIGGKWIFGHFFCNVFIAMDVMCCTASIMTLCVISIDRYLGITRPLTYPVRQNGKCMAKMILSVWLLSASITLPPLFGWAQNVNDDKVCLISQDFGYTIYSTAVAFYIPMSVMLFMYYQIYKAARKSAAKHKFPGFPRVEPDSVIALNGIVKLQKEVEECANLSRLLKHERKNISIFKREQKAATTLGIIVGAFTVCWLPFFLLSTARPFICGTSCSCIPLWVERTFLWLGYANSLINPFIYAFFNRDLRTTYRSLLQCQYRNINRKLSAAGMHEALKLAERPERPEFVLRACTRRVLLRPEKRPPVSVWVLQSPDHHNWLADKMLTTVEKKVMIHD

[2] = target: T1, 5-hydroxytryptamine receptor 1A (Homo sapiens, UniProt P08908); assay: Displacement of [3H]-8-OH-DPAT from human 5-HT1A receptor expressed in HEK293 cells after 1 hr; type: cell-based
T1 sequence (P08908 whole entry): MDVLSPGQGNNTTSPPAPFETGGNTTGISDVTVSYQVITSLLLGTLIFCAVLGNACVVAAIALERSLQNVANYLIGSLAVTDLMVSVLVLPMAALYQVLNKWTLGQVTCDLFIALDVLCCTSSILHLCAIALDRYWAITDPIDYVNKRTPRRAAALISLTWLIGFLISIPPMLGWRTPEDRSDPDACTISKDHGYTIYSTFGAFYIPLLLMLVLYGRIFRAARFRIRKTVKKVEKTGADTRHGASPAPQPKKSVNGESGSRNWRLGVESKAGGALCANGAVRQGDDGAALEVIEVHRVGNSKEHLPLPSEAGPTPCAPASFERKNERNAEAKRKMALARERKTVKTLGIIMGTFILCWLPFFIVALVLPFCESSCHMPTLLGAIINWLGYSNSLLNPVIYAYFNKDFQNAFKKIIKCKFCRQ
Procedure, shortened: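 Membranes from stably transfected HEK293 cells (human 5-HT1A), homogenized in 50 mM Tris–HCl, 0.1 mM EDTA, 4 mM MgCl2, 10 µM pargyline, 0.1% ascorbate; incubated 1 h at room temperature, then rapid filtration and radioactivity counting. Nonspecific binding with 10 µM 5-HT.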

[3] = target: 5-hydroxytryptamine receptor 6 (Homo sapiens, UniProt P50406); assay: Displacement of [3H]-LSD from human 5-HT6 receptor expressed in HEK293 cells after 1 hr; type: cell-based
Chain of 5-hydroxytryptamine receptor 6 (P50406 whole entry): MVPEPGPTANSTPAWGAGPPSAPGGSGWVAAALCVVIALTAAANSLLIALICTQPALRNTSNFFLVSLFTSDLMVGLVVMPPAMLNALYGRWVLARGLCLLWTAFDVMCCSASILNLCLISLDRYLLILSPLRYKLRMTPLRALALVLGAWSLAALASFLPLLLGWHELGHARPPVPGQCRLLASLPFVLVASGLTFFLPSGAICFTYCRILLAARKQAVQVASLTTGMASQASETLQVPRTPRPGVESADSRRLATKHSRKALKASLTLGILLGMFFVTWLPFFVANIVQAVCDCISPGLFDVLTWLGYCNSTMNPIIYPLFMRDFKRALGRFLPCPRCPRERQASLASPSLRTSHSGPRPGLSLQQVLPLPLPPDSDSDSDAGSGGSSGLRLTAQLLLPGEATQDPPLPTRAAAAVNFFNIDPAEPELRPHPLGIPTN

[4] = target: D(2) dopamine receptor (Homo sapiens, UniProt P14416); assay: Binding affinity to human dopamine D2L receptor expressed in HEK293 cells after 1 hr; type: cell-based
Chain of D(2) dopamine receptor (P14416 whole entry): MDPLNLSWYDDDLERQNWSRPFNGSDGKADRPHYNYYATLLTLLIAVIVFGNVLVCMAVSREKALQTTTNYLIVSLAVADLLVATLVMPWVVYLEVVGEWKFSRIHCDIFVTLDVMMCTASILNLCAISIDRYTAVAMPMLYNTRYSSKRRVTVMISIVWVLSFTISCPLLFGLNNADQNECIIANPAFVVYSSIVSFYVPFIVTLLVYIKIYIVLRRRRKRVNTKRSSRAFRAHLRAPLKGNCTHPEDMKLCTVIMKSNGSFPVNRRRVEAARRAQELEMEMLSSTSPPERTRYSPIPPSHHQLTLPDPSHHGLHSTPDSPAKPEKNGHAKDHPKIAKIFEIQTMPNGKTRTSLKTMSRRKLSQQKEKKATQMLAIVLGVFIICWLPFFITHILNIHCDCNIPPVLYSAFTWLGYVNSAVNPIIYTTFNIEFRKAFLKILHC

[5] = species on record: Homo sapiens; assay: Selectivity ratio of Ki for human 5-HT1A receptor to Ki for human 5-HT7b receptor

Row | SMILES | Ki [1] [nM] | Ki [2] [nM] | Ki [3] [nM] | Ki [4] [nM] | Ratio Ki [5]
1 | O=S(=O)(N[C@H]1CCN(CCOc2ccccc2-c2ccccc2)C1)c1ccc(Cl)s1 |  | 147 | 551 | 8 | 
2 | O=C(NC1CCN(CCOc2cccc(-c3ccccc3)c2)C1)c1cccc(F)c1 (stereo not given) | 709 |  |  |  | 
3 | CCOc1ccccc1C(=O)NCC1CCN(CCOc2ccccc2SC)CC1 | 1190 |  |  |  | 
4 | CC(C)c1ccccc1OCCN1CCC(CNC(=O)c2cccs2)CC1 | 407 |  |  |  | 
5 | O=S(=O)(N[C@@H]1CCN(CCOc2ccccc2-c2ccccc2)C1)c1ccc(Cl)s1 |  | 75 | 202 | 39 | 
6 | CC(C)c1ccccc1OCCN1CC[C@H](NS(=O)(=O)c2ccc(Cl)s2)C1 |  | 89 | 537 | 25 | 
7 | O=C(NC1CCN(CCOc2ccccc2-c2ccccc2)C1)c1cccc(F)c1F (stereo not given) | 21 | 48 | 1800 | 15 | 2
8 | Cc1ccccc1C(=O)NC1CCN(CCSc2cccc(Cl)c2Cl)CC1 | 815 |  |  |  | 
9 | O=S(=O)(NC1CCN(CCSc2ccccc2-c2ccccc2)CC1)c1ccc(F)c(F)c1 | 93 |  |  |  | 
10 | O=S(=O)(NC1CCN(CCOc2ccccc2-c2ccccc2)C1)c1cc(F)ccc1F (stereo not given) | 9 | 81 | 515 | 18 | 9
11 | CC(C)c1ccccc1OCCN1CCC(CNS(=O)(=O)c2cccc(Cl)c2)CC1 | 46 | 104 | 177 | 66 | 2
12 | O=C(NC1CCN(CCOc2ccccc2-c2ccccc2)C1)c1ccc2ccccc2n1 (stereo not given) | 41 | 45 | 1340 | 24 | 1
13 | O=C(NC1CCN(CCSc2ccccc2-c2ccccc2)CC1)c1ccc2ccccc2n1 | 865 |  |  |  | 
14 | CCOc1ccccc1C(=O)NC1CCN(CCSc2ccccc2-c2ccccc2)CC1 | 329 |  |  |  | 
15 | O=S(=O)(NCC1CCN(CCOc2cccc(F)c2)CC1)c1ccc(F)cc1 | 1360 | 903 | 2120 | 839 | < 1
16 | CCOc1ccccc1C(=O)NC1CCN(CCOc2cccc(F)c2)CC1 | 2380 | 456 | 3780 | 76 | < 1
17 | O=S(=O)(NC1CCN(CCOc2ccccc2-c2ccccc2)C1)c1ccc(F)c(F)c1 (stereo not given) | 7 | 92 | 327 | 24 | 13
18 | O=S(=O)(NC1CCN(CCOc2ccccc2-c2ccccc2)C1)c1ccc(F)cc1 (stereo not given) | 5 |  |  |  | 
19 | O=S(=O)(NCC1CCN(CCOc2ccccc2-c2ccccc2)CC1)c1ccc(F)cc1 | 13 | 290 | 315 | 46 | 22
20 | CCOc1ccccc1C(=O)NC1CCN(CCOc2ccccc2C(C)C)C1 (stereo not given) | 204 |  |  |  | 
21 | O=S(=O)(NC1CCN(CCOc2ccccc2-c2ccccc2)CC1)c1ccc(Cl)s1 | 12 |  |  |  | 
22 | O=S(=O)(NC1CCN(CCOc2ccccc2)C1)c1ccc(Cl)s1 (stereo not given) |  | 65 | 957 | 318 | 
23 | CCOc1ccccc1C(=O)NC1CCN(CCOc2cccc(-c3ccccc3)c2)C1 (stereo not given) | 1100 |  |  |  | 
24 | O=S(=O)(N[C@@H]1CCN(CCOc2ccccc2-c2ccccc2)C1)c1ccc(F)cc1 | 2 | 22 | 102 | 16 | 11
25 | Cc1ccccc1C(=O)NC1CCN(CCSc2cccc(Cl)c2Cl)C1 (stereo not given) | 427 |  |  |  | 
26 | O=C(NC1CCN(CCOc2cc(Cl)ccc2Cl)CC1)c1ccc2ccccc2n1 | 873 |  |  |  | 
27 | COc1ccc(OC)c(S(=O)(=O)NCC2CCN(CCOc3ccccc3C(C)C)CC2)c1 | 27 |  |  |  | 
28 | CCOc1ccccc1C(=O)NC1CCN(CCOc2cccc(NC(C)=O)c2)C1 (stereo not given) | 3370 |  |  |  | 
29 | CC(C)c1ccccc1OCCN1CC[C@@H](NS(=O)(=O)c2ccc(Cl)s2)C1 |  | 49 | 200 | 20 | 

The next lines start with the values.

Row | Ki [1] [nM] | Ki [2] [nM] | Ki [3] [nM] | Ki [4] [nM] | Ratio Ki [5] | SMILES
30 | 16 | 10 | 156 | 60 | < 1 | O=S(=O)(NC1CCN(CCOc2cccc3c2CCCC3)C1)c1cc(F)ccc1F (stereo not given)
31 | 391 |  |  |  |  | O=C(NC1CCN(CCOc2ccccc2-c2ccccc2)CC1)c1cccc(F)c1
32 | 276 |  |  |  |  | O=C(NC1CCN(CCOc2ccccc2-c2ccccc2)CC1)c1cccs1
33 | 3.2 | 250 |  |  |  | O=S(=O)(c1ccc2cc[nH]c2c1)N1CCC[C@@H]1CCN1CCC(Oc2ccc(Cl)cc2)CC1
34 |  | 28 | 91 | 67 |  | O=S(=O)(NC1CCN(CCOc2cccc(Cl)c2Cl)C1)c1ccc(Cl)s1 (stereo not given)
35 | 20 | 101 | 410 | 32 | 5 | O=S(=O)(NCC1CCN(CCOc2ccccc2-c2ccccc2)CC1)c1ccc(Cl)s1
36 | 29 | 21 | 258 | 16 | < 1 | CC(C)c1ccccc1OCCN1CCC(NS(=O)(=O)c2cccs2)C1 (stereo not given)
37 | 161 |  |  |  |  | O=C(NC1CCN(CCOc2cccc(Cl)c2Cl)C1)c1ccc2c(c1)OCCO2 (stereo not given)
38 | 0.3 | 436 | 240 | 51 | 1450 | CC(C)c1ccccc1OCCN1CCC(NS(=O)(=O)c2ccc(F)cc2)CC1
39 | 27 | 13 | 102 | 72 | < 1 | O=S(=O)(NC1CCN(CCOc2cccc3c2CCCC3)C1)c1cccs1 (stereo not given)
40 | 1670 |  |  |  |  | CC(C)(C)c1ccccc1OCCN1CCC(NC(=O)c2cccc(F)c2)CC1
41 |  | 717 | 225 | 78 |  | O=S(=O)(NC1CCN(CCOc2cc(Cl)ccc2Cl)C1)c1ccc(Cl)s1 (stereo not given)
42 | 7 | 313 | 199 | 63 | 45 | O=S(=O)(NC1CCN(CCOc2ccccc2-c2ccccc2)CC1)c1ccc(F)c(F)c1
43 | 10 | 23 | 504 | 10 | 2 | CC(C)c1ccccc1OCCN1CCC(NS(=O)(=O)c2cccc3cccnc23)C1 (stereo not given)
44 | 85 |  |  |  |  | CCOc1ccccc1C(=O)NC1CCN(CCOc2ccccc2-c2ccccc2)C1 (stereo not given)
45 | 9 | 9 | 248 | 11 | 1 | O=S(=O)(NC1CCN(CCOc2ccccc2)C1)c1ccc(F)cc1 (stereo not given)
46 | 78 | 18 | 147 | 50 | < 1 | CSc1ccccc1OCCN1CCC(CNS(=O)(=O)c2cccc(Cl)c2)CC1
47 | 1140 |  |  |  |  | CSc1ccccc1OCCN1CCC(NC(=O)c2cccs2)CC1

Row | Ki [1] [nM] | Ki [2] [nM] | Ki [3] [nM] | Ki [4] [nM] | Ratio Ki [5] | SMILES
48 | 415 |  |  |  |  | O=C(NCC1CCN(CCOc2cc(Cl)ccc2Cl)CC1)c1cccc(F)c1
49 | 2220 |  |  |  |  | O=C(NC1CCN(CCOc2cccc3c2CCCC3)C1)c1cccc(F)c1 (stereo not given)
50 | 60 | 141 | 313 | 50 | 2 | CC(C)c1ccccc1OCCN1CCC(CNS(=O)(=O)c2ccc(F)cc2)CC1
51 | 2190 | 283 | 831 | 560 | < 1 | O=S(=O)(NCC1CCN(CCOc2cccc(F)c2)CC1)c1cccc(Cl)c1
52 | 1500 |  |  |  |  | Cc1ccccc1C(=O)NCC1CCN(CCOc2ccccc2C(C)(C)C)CC1
53 | 155 | 237 | 862 | 84 | 2 | O=S(=O)(NC1CCN(CCOc2ccccc2)CC1)c1cccs1
54 | 293 | 230 | 951 | 523 | < 1 | O=S(=O)(NC1CCN(CCOc2cccc(F)c2)C1)c1ccc(F)c(F)c1 (stereo not given)
55 | 1110 |  |  |  |  | O=C(NC1CCN(CCSc2cccc(Cl)c2Cl)C1)c1ccc2ccccc2n1 (stereo not given)
56 | 16 | 22 | 96 | 72 | 1 | O=S(=O)(NC1CCN(CCOc2cccc3c2CCCC3)C1)c1ccc(F)cc1 (stereo not given)
57 | 59 |  |  |  |  | Cc1ccccc1C(=O)NC1CCN(CCOc2ccccc2-c2ccccc2)C1 (stereo not given)
58 | 1440 | 270 | 1780 | 729 | < 1 | O=S(=O)(NC1CCN(CCOc2cccc(F)c2)C1)c1cccs1 (stereo not given)
59 | 2220 | 841 | 2760 | 1060 | < 1 | O=S(=O)(NCC1CCN(CCOc2cccc(F)c2)CC1)c1cccs1
60 | 409 |  |  |  |  | Cc1ccccc1C(=O)NCC1CCN(CCOc2cccc3c2CCCC3)CC1
61 | 17 |  |  |  |  | CSc1ccccc1OCCN1CCC(NS(=O)(=O)c2ccc(Cl)s2)CC1
62 | 334 |  |  |  |  | O=C(NCC1CCN(CCOc2ccccc2-c2ccccc2)CC1)c1ccc2ccccc2n1
63 | 2670 |  |  |  |  | Cc1ccccc1C(=O)NCC1CCN(CCOc2cccc(-c3ccccc3)c2)CC1
64 | 97 |  |  |  |  | O=S(=O)(NC1CCN(CCOc2cc(Cl)ccc2Cl)C1)c1ccc(F)c(F)c1 (stereo not given)
65 | 311 |  |  |  |  | CCOc1ccccc1C(=O)NC1CCN(CCOc2ccccc2C(C)C)CC1
